Measurements: ChEMBL document CHEMBL1127479, “Synthesis and structure-activity studies of N,N'-diarylguanidine derivatives. N-(1-naphthyl)-N'-(3-ethylphenyl)-N'-methylguanidine: a new, selective noncompetitive NMDA receptor antagonist” (J Med Chem, 1994)

molecular target: Glutamate NMDA receptor; experiment: In vitro concentration required to inhibit specific [3H]MK-801 radioligand binding to N-methyl-D-aspartate (NMDA) receptor on rat brain membrane
Outline: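 Rat brain crude synaptic membranes, thawed, pretreated at 1 mg protein/mL with 0.01% Triton X-100 for 15 min at 37 °C, then washed three times by centrifugation. Filtration stop. IC50 taken from displacement curves or nonlinear least-squares regression.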

With C/[N+](=C(/[NH-])Nc1cccc([N+](=O)[O-])c1)c1cccc2ccccc12 as the molecule, how does the IC50 read?
Its IC50 is 2800 nM.

With CC(C)c1ccccc1N=C(N)Nc1ccccc1C(C)C as the molecule, how does the IC50 read?
The IC50 was 217 nM.

With Cc1cccc(NC(=N)Nc2cccc(C)c2)c1 as the molecule, how does the IC50 read?
The IC50 was 335 nM.

For CCc1ccccc1NC(=N)Nc1ccccc1CC, which IC50 is on record?
Its IC50 is 820 nM.

For NC(=Nc1ccccc1I)Nc1ccccc1I, which IC50 is on record?
The IC50 was 228 nM.

Which IC50 does the source give for NC(=Nc1cccc2ccccc12)N(c1ccccc1)c1cccc2ccccc12 here?
Its IC50 is 484 nM.

For CCN(C(=N)N(C)c1cccc2ccccc12)c1cccc2ccccc12, which IC50 is on record?
The IC50 was 53 nM.

For NC(=Nc1cccc2ccccc12)N1CCCCCC1, which IC50 is on record?
Its IC50 is 10000 nM.

For N=C(Nc1cccc2c1CCC2)Nc1cccc2c1CCC2, which IC50 is on record?
The IC50 was 506 nM.

For CCc1cccc(N=C(N)N(C)c2cccc3ccccc23)c1, which IC50 is on record?
The IC50 was 537 nM.

For Cc1cccc(N=C(N)N(C)c2cccc(C)c2)c1, which IC50 is on record?
Its IC50 is 1990 nM.

With CCc1cccc(N(CC)C(N)=Nc2cccc3ccccc23)c1 as the molecule, how does the IC50 read?
Its IC50 is 73 nM.

Which IC50 does the source give for CN(C(=N)Nc1cccc2ccccc12)c1cccc([N+](=O)[O-])c1 here?
Its IC50 is 87 nM.

Which IC50 does the source give for N=C(Nc1cccc2ccccc12)N1CCC(c2ccccc2)CC1 here?
Its IC50 is 10000 nM.

For CN(C(N)=Nc1cccc(N=[N+]=[N-])c1)c1cccc2ccccc12, which IC50 is on record?
The IC50 was 1690 nM.

For N=C(N1CCc2ccccc21)N1CCc2ccccc21, which IC50 is on record?
Its IC50 is > 100000 nM.

With N=C(Nc1ccccc1)Nc1ccccc1 as the molecule, how does the IC50 read?
Its IC50 is 3450 nM.

With CCc1ccc(NC(=N)Nc2ccc(CC)cc2)cc1 as the molecule, how does the IC50 read?
The IC50 was 10300 nM.

For CC(C)(C)c1ccccc1NC(=N)Nc1ccccc1C(C)(C)C, which IC50 is on record?
The IC50 was 38300 nM.

For CCc1cccc(NC(=N)Nc2cccc(CC)c2)c1, which IC50 is on record?
The IC50 was 168 nM.

With CCCc1cccc(NC(=N)Nc2cccc(CCC)c2)c1 as the molecule, how does the IC50 read?
Its IC50 is 2000 nM.

For N=C(Nc1cccc2ccccc12)Nc1cccc2ccccc12, which IC50 is on record?
The IC50 was 330 nM.

For NC(=Nc1ccc(Br)cc1)Nc1ccc(Br)cc1, which IC50 is on record?
The IC50 was 34000 nM.

For NC(=Nc1ccccc1-c1ccccc1)Nc1ccccc1-c1ccccc1, which IC50 is on record?
Its IC50 is 10000 nM.

For Cc1ccc(N=C(N)Nc2ccc(C)cc2)cc1, which IC50 is on record?
The IC50 was 13300 nM.

Which IC50 does the source give for CC(C)c1ccc(NC(=N)Nc2ccc(C(C)C)cc2)cc1 here?
The IC50 was 23200 nM.

With CC(C)c1cccc(NC(=N)Nc2cccc(C(C)C)c2)c1 as the molecule, how does the IC50 read?
Its IC50 is 407 nM.

For CCc1cccc(N(C)C(=N)N(CC)c2cccc3ccccc23)c1, which IC50 is on record?
The IC50 was 97 nM.

With CN(C(=N)N(C)c1cccc2ccccc12)c1cccc2ccccc12 as the molecule, how does the IC50 read?
Its IC50 is 69 nM.

For CN(C(N)=Nc1cccc2ccccc12)c1cccc2ccccc12, which IC50 is on record?
Its IC50 is 115 nM.

With CN(C(N)=Nc1cccc(N)c1)c1cccc2ccccc12 as the molecule, how does the IC50 read?
The IC50 was 10000 nM.

Which IC50 does the source give for CCc1cccc(N=C(N)N2CCC(c3ccccc3)CC2)c1 here?
Its IC50 is 10000 nM.

Which IC50 does the source give for Cc1cccc(NC(=N)Nc2cccc3ccccc23)c1 here?
Its IC50 is 192 nM.

With CC(C)c1ccccc1N=C(N)Nc1cccc2ccccc12 as the molecule, how does the IC50 read?
Its IC50 is 102 nM.

Which IC50 does the source give for CCc1cccc(N(C)C(=N)N(C)c2cccc3ccccc23)c1 here?
Its IC50 is 100 nM.

Which IC50 does the source give for CN(C(=N)N(c1ccccc1)c1cccc2ccccc12)c1cccc2ccccc12 here?
Its IC50 is 470 nM.

With CN(C(N)=Nc1cccc2ccccc12)c1cccc(N=[N+]=[N-])c1 as the molecule, how does the IC50 read?
Its IC50 is 65 nM.

With NC(=Nc1cccc2ccccc12)Nc1ccccc1I as the molecule, how does the IC50 read?
Its IC50 is 209 nM.

Which IC50 does the source give for CN(C(N)=Nc1cccc2ccccc12)c1ccccc1 here?
Its IC50 is 1030 nM.

For CCN(C(N)=Nc1cccc2ccccc12)c1cccc2ccccc12, which IC50 is on record?
The IC50 was 117 nM.

With NC(=Nc1cccc2ccccc12)NCc1ccccc1 as the molecule, how does the IC50 read?
The IC50 was 2900 nM.

Which IC50 does the source give for N=C(Nc1cccc2ccccc12)N1CCCCC1 here?
The IC50 was 10000 nM.

Which IC50 does the source give for COc1cccc(N=C(N)Nc2cccc(OC)c2)c1 here?
The IC50 was 493 nM.

With CCc1cccc(NC(=N)Nc2cccc3ccccc23)c1 as the molecule, how does the IC50 read?
Its IC50 is 39 nM.

For N=C(Nc1ccc2ccccc2c1)Nc1ccc2ccccc2c1, which IC50 is on record?
The IC50 was 12700 nM.

Which IC50 does the source give for CC(C)c1ccccc1N=C(N)N(C)c1cccc2ccccc12 here?
Its IC50 is 859 nM.

For CN(C(N)=Nc1cccc2ccccc12)c1cccc(N)c1, which IC50 is on record?
The IC50 was 2070 nM.

For CCc1cccc(N(C)C(N)=Nc2cccc3ccccc23)c1, which IC50 is on record?
Its IC50 is 36 nM.

With Cc1ccccc1NC(=N)Nc1ccccc1C [DITOLYLGUANIDINE] as the molecule, how does the IC50 read?
Its IC50 is 9120 nM.

molecular target: not listed separately; experiment: Tested in vitro for the concentration required to inhibit specific [3H]DTG radioligand binding to sigma receptor on guinea pig brain membrane

With CCc1ccccc1NC(=N)Nc1ccccc1CC as the molecule, how does the IC50 read?
The IC50 was 14 nM.

Which IC50 does the source give for CCc1ccc(NC(=N)Nc2ccc(CC)cc2)cc1 here?
The IC50 was 245 nM.

With CC(C)(C)c1ccccc1NC(=N)Nc1ccccc1C(C)(C)C as the molecule, how does the IC50 read?
The IC50 was 356 nM.

With NC(=Nc1ccccc1-c1ccccc1)Nc1ccccc1-c1ccccc1 as the molecule, how does the IC50 read?
Its IC50 is 8110 nM.
